Tests used:
Rattus norvegicus [1] = assay: Antisecretory activity against histamine stimulated gastric acid secretion in Shay rats by peroral administration of 30 mg /kg was determined; format: functional; conditions: Stomach, po
In short: (§1)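 Female OFA rats, 150–175 g, six per group, fasted 24 h with water allowed. Dose given orally in 10% gum arabic (5 mL/kg) 1 h before histamine 100 mg/kg sc. Promethazine 10 mg/kg ip 30 min before histamine; pylorus ligated under chloral hydrate 30 min after. Juice collected 2 h, titrated with 0.1 N NaOH. Acid output compared with controls by Student's t test.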

Rattus norvegicus [2] = organism: Rattus norvegicus; assay: Antisecretory activity against histamine stimulated gastric acid secretion in Shay rats expressed as ED50; format: functional; conditions: Stomach
In short: (§2)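 Histamine-stimulated Shay rats: females (OFA, 150–175 g, n=6/group), fasted 24 h. Oral dosing in 10% gum arabic, 1 h pre-histamine (100 mg/kg sc), promethazine 10 mg/kg ip pretreatment. Pylorus ligation under chloral hydrate; 2 h gastric juice titrated with 0.1 N NaOH. Lower doses tested when 30 mg/kg gave >80% inhibition; ED50 from regression line.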

Rattus norvegicus [3] = assay: Antiulcer activity against restraint-induced gastric erosions in rats, following 100 mg/kg p.o. administration.; format: functional, Stomach; conditions: route oral
In short: (§3)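 Restraint-stress erosions (Rossi): female OFA rats, 150–175 g, six per group, fasted 24 h. Oral dose in 10% gum arabic (5 mL/kg) 1 h before restraint in wire-netting cages. Rats killed 24 h later and gastric mucosal erosions assessed. A rat counted protected with no erosion; read-out is % protected rats.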

Rattus norvegicus [4] = organism: Rattus norvegicus; assay: Antiulcer activity by protection of restraint-induced gastric erosions in rats, by using the technique of Rossi was determined at peroral dose of; format: functional, Stomach; in short: as §3
Rattus norvegicus [5] = organism: Rattus norvegicus; assay: Antisecretory activity against histamine stimulated gastric acid secretion in Shay rats expressed as ED50 value ranges from (1-2.6); format: functional; conditions: Stomach; in short: as §2
Rattus norvegicus [6] = assay: Antiulcer activity by protection of restraint-induced gastric erosions in rats, by using the technique of Rossi was determined at peroral dose of 10 mg/kg; format: functional, Stomach; conditions: route oral; in short: as §3
Rattus norvegicus [7] = organism: Rattus norvegicus; assay: Antisecretory activity against histamine stimulated gastric acid secretion in Shay rats expressed as ED50 value ranges from (1.7-17.4); format: functional; conditions: Stomach; in short: as §2
Rattus norvegicus [8] = assay: Antiulcer activity by protection of restraint-induced gastric erosions in rats, by using the technique of Rossi was determined at peroral dose of 5 mg/kg; format: functional, Stomach; conditions: route oral; in short: as §3
Rattus norvegicus [9] = assay: Antisecretory activity against histamine stimulated gastric acid secretion in Shay rats by peroral administration of 30 mg /kg was determined: activity not statistically significant; format: functional; conditions: Stomach, po; in short: as §1
Rattus norvegicus [10] = organism: Rattus norvegicus; assay: Antisecretory activity against histamine stimulated gastric acid secretion in Shay rats expressed as ED50; value ranges from(0.5-22.3).; format: functional; conditions: Stomach; in short: as §2
Rattus norvegicus [11] = assay: Antisecretory activity against histamine stimulated gastric acid secretion in Shay rats by peroral administration of 30 mg /kg was determined :activity not statistically significant; format: functional; conditions: Stomach, po; in short: as §1
Rattus norvegicus [12] = assay: Antiulcer activity by protection of restraint-induced gastric erosions in rats, by using the technique of Rossi was determined at peroral dose of 30 mg/kg; format: functional, Stomach; conditions: route oral; in short: as §3
Rattus norvegicus [13] = organism: Rattus norvegicus; assay: Antisecretory activity against histamine stimulated gastric acid secretion in Shay rats expressed as ED50 value ranges from (2.5-12.1); format: functional; conditions: Stomach; in short: as §2
Rattus norvegicus [14] = organism: Rattus norvegicus; assay: Antisecretory activity against histamine stimulated gastric acid secretion in Shay rats expressed as ED50 value ranges from (1.3-7.1); format: functional; conditions: Stomach; in short: as §2
Rattus norvegicus [15] = organism: Rattus norvegicus; assay: Antisecretory activity against histamine stimulated gastric acid secretion in Shay rats expressed as ED50; value ranges from (1.0-6.5); format: functional; conditions: Stomach; in short: as §2
Rattus norvegicus [16] = organism: Rattus norvegicus; assay: Antisecretory activity against histamine stimulated gastric acid secretion in Shay rats expressed as ED50; value ranges from (0.1-2.2); format: functional; conditions: Stomach; in short: as §2
Rattus norvegicus [17] = assay: Antiulcer activity by protection of restraint-induced gastric erosions in rats, by using the technique of Rossi was determined at peroral dose of 4.5 mg/kg; format: functional, Stomach; conditions: route oral; in short: as §3
Rattus norvegicus [18] = organism: Rattus norvegicus; assay: Antisecretory activity against histamine stimulated gastric acid secretion in Shay rats expressed as ED50 value ranges from (2.7-12.3); format: functional; conditions: Stomach; in short: as §2
Rattus norvegicus [19] = organism: Rattus norvegicus; assay: Antisecretory activity against histamine stimulated gastric acid secretion in Shay rats expressed as ED50; value ranges from (0.5-2); format: functional; conditions: Stomach; in short: as §2
Rattus norvegicus [20] = organism: Rattus norvegicus; assay: animal or person; conditions: Stomach
Rattus norvegicus [21] = organism: Rattus norvegicus; assay: Antisecretory activity against histamine stimulated gastric acid secretion in Shay rats expressed as ED50 value ranges from (0.8-2.8); format: functional; conditions: Stomach; in short: as §2
Rattus norvegicus [22] = organism: Rattus norvegicus; assay: Antisecretory activity against histamine stimulated gastric acid secretion in Shay rats expressed as ED50 value ranges from (0.1-1.3); format: functional; conditions: Stomach; in short: as §2
Rattus norvegicus [23] = organism: Rattus norvegicus; assay: Antiulcer activity against histamine stimulated gastric acid secretion in Shay rats expressed as ED50; format: functional; conditions: Stomach
Rattus norvegicus [24] = organism: Rattus norvegicus; assay: Antisecretory activity against histamine stimulated gastric acid secretion in Shay rats expressed as ED50 value ranges from (0.6-3.8); format: functional; conditions: Stomach; in short: as §2

CN(C)C(=S)C1(c2ccccn2)CCCS1 (centres undefined)
inhibition in vivo at 30 mg/kg (Rattus norvegicus [1]): 74% | ED50 (Rattus norvegicus [2]): < 30 mg/kg | Protection (Rattus norvegicus [3]): 83%

S=C(N1CCOCC1)C1(c2ccccn2)CCCS1 (centres undefined)
inhibition in vivo at 30 mg/kg (Rattus norvegicus [1]): 54% | ED50 (Rattus norvegicus [2]): ≤ 30 mg/kg | Protection (Rattus norvegicus [3]): 83%

CCCCCCCCCCCC/N=C(\S)C1(c2ccccn2)CCCS1 (centres undefined)
inhibition in vivo at 30 mg/kg (Rattus norvegicus [1]): 0% | ED50 (Rattus norvegicus [2]): > 30 mg/kg | Protection (Rattus norvegicus [4]): 0%

CC/N=C(\S)C1(c2ccccn2)CCCS1 (centres undefined)
ED50 (Rattus norvegicus [5]): 1.6 mg/kg | Protection (Rattus norvegicus [6]): 50%

CCCCc1ccnc(C2(/C(S)=N/C)CCCS2)c1 (centres undefined)
inhibition in vivo at 30 mg/kg (Rattus norvegicus [1]): 78% | ED50 (Rattus norvegicus [2]): < 30 mg/kg | Protection (Rattus norvegicus [3]): 100%

N=C(S)C(c1ccccc1)c1ccccn1 (centres undefined)
ED50 (Rattus norvegicus [7]): 5.5 mg/kg

S=C(NCc1ccccc1)C1(c2ccccn2)CCCS1 (centres undefined)
inhibition in vivo at 30 mg/kg (Rattus norvegicus [1]): 58% | ED50 (Rattus norvegicus [2]): ≤ 30 mg/kg | Protection (Rattus norvegicus [3]): 100%

C/N=C(\S)C1(c2ccccn2)OCCCS1 (centres undefined)
Protection (Rattus norvegicus [8]): 50% | ED50 (Rattus norvegicus [2]): 1.6 mg/kg

C/N=C(\S)C1(c2cccnn2)CCCS1 (centres undefined)
Protection (Rattus norvegicus [3]): 100%

CN(C)CCC/N=C(\S)C1(c2ccccn2)CCCS1 (centres undefined)
ED50 (Rattus norvegicus [2]): > 30 mg/kg | Protection (Rattus norvegicus [3]): 0% | inhibition in vivo at 30 mg/kg (Rattus norvegicus [9]): 0%

NC(=S)C1(c2ccccn2)CCCS1 (centres undefined)
ED50 (Rattus norvegicus [10]): 3.2 mg/kg | Protection (Rattus norvegicus [3]): 100%

CN(C)CC/N=C(\S)C1(c2ccccn2)CCCS1 (centres undefined)
ED50 (Rattus norvegicus [2]): > 30 mg/kg | Protection (Rattus norvegicus [3]): 16% | inhibition in vivo at 30 mg/kg (Rattus norvegicus [9]): 0%

C/N=C(\S)C1(c2ccccn2)SCCCS1
ED50 (Rattus norvegicus [2]): 5.7 mg/kg | Protection (Rattus norvegicus [6]): 50%

CCCCCCC/N=C(\S)C1(c2ccccn2)CCCS1 (centres undefined)
inhibition in vivo at 30 mg/kg (Rattus norvegicus [1]): 0% | ED50 (Rattus norvegicus [2]): > 30 mg/kg | Protection (Rattus norvegicus [3]): 33%

S=C(Nc1ccccc1)C1(c2ccccn2)CCCS1 (centres undefined)
inhibition in vivo at 30 mg/kg (Rattus norvegicus [11]): 0% | ED50 (Rattus norvegicus [2]): > 30 mg/kg

CN1CCN(C(=S)C2(c3ccccn3)CCCS2)CC1 (centres undefined)
ED50 (Rattus norvegicus [2]): > 30 mg/kg | Protection (Rattus norvegicus [3]): 0% | inhibition in vivo at 30 mg/kg (Rattus norvegicus [9]): 8%

C/N=C(\S)C1(c2ccncc2)CCCS1 (centres undefined)
inhibition in vivo at 30 mg/kg (Rattus norvegicus [1]): 53% | ED50 (Rattus norvegicus [2]): ≤ 30 mg/kg | Protection (Rattus norvegicus [3]): 83%

CCCC/N=C(\S)C1(c2ccccn2)CCCS1 (centres undefined)
Protection (Rattus norvegicus [12]): 100% | ED50 (Rattus norvegicus [13]): 5.5 mg/kg

C/N=C(\S)C1(c2ccc3ccccc3n2)CCCS1 (centres undefined)
ED50 (Rattus norvegicus [14]): 3 mg/kg | Protection (Rattus norvegicus [3]): 100%

C/N=C(\S)C1(c2cccnc2)CCCS1 (centres undefined)
inhibition in vivo at 30 mg/kg (Rattus norvegicus [1]): 49% | ED50 (Rattus norvegicus [2]): ≥ 30 mg/kg | Protection (Rattus norvegicus [3]): 100%

OCC/N=C(\S)C1(c2ccccn2)CCCS1 (centres undefined)
ED50 (Rattus norvegicus [2]): > 30 mg/kg | Protection (Rattus norvegicus [3]): 16% | inhibition in vivo at 30 mg/kg (Rattus norvegicus [9]): 25%

C/N=C(\S)C1(c2cnccn2)CCCS1 (centres undefined)
inhibition in vivo at 30 mg/kg (Rattus norvegicus [1]): 38% | ED50 (Rattus norvegicus [2]): > 30 mg/kg | Protection (Rattus norvegicus [3]): 100%

C=CCNC(=S)C1(c2ccccn2)CCCS1 (centres undefined)
ED50 (Rattus norvegicus [2]): > 30 mg/kg | Protection (Rattus norvegicus [3]): 0% | inhibition in vivo at 30 mg/kg (Rattus norvegicus [9]): 20%

C/N=C(\S)C1(c2ccccn2)CCCCS1 (centres undefined)
ED50 (Rattus norvegicus [15]): 2.6 mg/kg | Protection (Rattus norvegicus [6]): 100%

N/N=C(\S)C1(c2ccccn2)CCCS1 (centres undefined)
ED50 (Rattus norvegicus [2]): > 30 mg/kg | Protection (Rattus norvegicus [3]): 0% | inhibition in vivo at 30 mg/kg (Rattus norvegicus [9]): 0%

Cc1cccc(C2(C(=N)S)CCCS2)n1 (centres undefined)
inhibition in vivo at 30 mg/kg (Rattus norvegicus [1]): 71% | ED50 (Rattus norvegicus [2]): < 30 mg/kg | Protection (Rattus norvegicus [3]): 100%

NC(=S)C1(c2ccccn2)SCCCS1
ED50 (Rattus norvegicus [2]): 2.8 mg/kg | Protection (Rattus norvegicus [3]): 100%

C/N=C(\S)C1(c2ccccn2)CCCO1 (centres undefined)
ED50 (Rattus norvegicus [16]): 0.5 mg/kg | Protection (Rattus norvegicus [17]): 66%

C/N=C(\S)C1(c2ccc(C)cn2)CCCS1 (centres undefined)
Protection (Rattus norvegicus [6]): 60% | ED50 (Rattus norvegicus [18]): 5.7 mg/kg

C/N=C(\S)C1(c2cc(C)ccn2)CCCS1 (centres undefined)
ED50 (Rattus norvegicus [19]): 1 mg/kg | Protection (Rattus norvegicus [6]): 83%

S=C(N1CCCCC1)C1(c2ccccn2)CCCS1 (centres undefined)
Protection (Rattus norvegicus [3]): 83% | inhibition in vivo at 30 mg/kg (Rattus norvegicus [9]): 30%

CN/C(=N\CCSCc1nc[nH]c1C)NC#N [CIMETIDINE]
ED50 (Rattus norvegicus [20]): 30 mg/kg | Protection (Rattus norvegicus [3]): 50%

CNC(=S)C1(c2cccc(C)n2)CCCS1 (centres undefined) [LUCARTAMIDE]
ED50 (Rattus norvegicus [21]): 1.5 mg/kg | Protection (Rattus norvegicus [6]): 50%

CNC(=S)C1(c2ccccn2)CCCS1 (centres undefined) [PICARTAMIDE]
ED50 (Rattus norvegicus [22]): 0.4 mg/kg | Protection (Rattus norvegicus [17]): 50% | ED50 (Rattus norvegicus [23]): 5.9 mg/kg

Cc1cnc2c(c1)CCCC2C(N)=S (centres undefined) [TIQUINAMIDE]
ED50 (Rattus norvegicus [24]): 1.6 mg/kg

From ChEMBL document CHEMBL1123588, “Synthesis and antisecretory and antiulcer activities of derivatives and analogues of 2-(2-pyridyl)tetrahydrothiophene-2-carbothioamide” (1987)
